Measurements published in ChEMBL document CHEMBL1128590, “erbB-2 oncogene inhibition by geldanamycin derivatives: synthesis, mechanism of action, and structure-activity relationships” (J Med Chem, 1995).

Tests used:
Mus musculus [1] = test: In vivo inhibition of p185 phosphotyrosine in nu/nu nude mice bearing Fisher rat embryo cells transfected with human erbB-2 at 400 mg/kg; assay type: functional
In short: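 FRE/erbB-2 cells were implanted subcutaneously in CD-1 (nu/nu) mice. At days 12-14 (~1 cm) the mice received 400 mg/kg ip. After 3 h, tumours were excised and extracted to isolate p185 phosphotyrosine. The value is percent inhibition.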

Mus musculus [2] = test: In vivo inhibition of p185 phosphotyrosine in nu/nu nude mice bearing Fisher rat embryo cells transfected with human erbB-2 at 200 mg/kg; assay type: functional
In short: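 Nude CD-1 (nu/nu) mice bearing subcutaneous FRE/erbB-2 tumours were dosed ip at 200 mg/kg at days 12-14 (~1 cm tumours). Tumours were removed 3 h later and extracted for p185 phosphotyrosine. The value is percent inhibition.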

SK-BR-3 = test: In vitro inhibition of p185 erbB-2 oncoprotein in human breast cancer SK-BR-3 cells; assay type: functional, cell-based
In short: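 Cellular assay with read-out as depletion of p185 erbB-2 protein after drug treatment of the cells. This depletion tracks inhibition of p185 autophosphorylation.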

With `CO[C@H]1C[C@H](C)CC2=C(N3CCC3)C(=O)C=C(NC(=O)/C(C)=C/CC[C@H](OC)[C@@H](OC(N)=O)/C(C)=C/[C@H](C)[C@H]1O)C2=O` the inhibition in vivo at 400 mg/kg (Mus musculus [1]) was 44%.

`CO[C@H]1/C=C\C=C(/C)C(=O)NC2=CC(=O)C(N)=C(C[C@@H](C)C[C@H](OC)[C@@H](F)[C@@H](C)/C=C(\C)[C@@H]1OC(N)=O)C2=O` was tested, and the inhibition in vivo at 200 mg/kg (Mus musculus [2]) was 46% and the IC50 (SK-BR-3) was 140 nM.

Compound `CO[C@H]1/C=C\C=C(/C)C(=O)NC2=CC(=O)C(N)=C(C[C@@H](C)C[C@H](OC)[C@H](O)[C@@H](C)/C=C(\C)[C@@H]1OC(N)=O)C2=O` has an inhibition in vivo at 400 mg/kg (Mus musculus [1]) of 59%.

Work on `CO[C@H]1/C=C\C=C(/C)C(=O)NC2=CC(=O)C(N3CCC3)=C(C[C@@H](C)C[C@H](OC)[C@H](OC(C)=O)[C@@H](C)/C=C(\C)[C@@H]1OC(N)=O)C2=O` yielded an inhibition in vivo at 200 mg/kg (Mus musculus [2]) of 78% and an IC50 (SK-BR-3) of 70 nM.
